Data: ChEMBL document CHEMBL5303300, “EUbOPEN Chemogenomics Library - Multiplex” (2023)
Values joined by “and” are separate entries in the source; they are usually repeats but may differ in a detail not shown here. Equal entries are not always repeated.

System: U2OS
Assay: Multiplex assay against U2OS
Assay type: toxicity, cell-based
Conditions: human, number of replicates 2
How it was run: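 Hoechst33342, BioTracker Green Microtubule Cytoskeleton Dye, MitoTracker Red and Annexin V Alexa Fluor 680 were added to live cells at seeding, and imaging on a CQ1 microscope at 37°C and 5% CO2 followed compound addition. Gating by CellPathfinder machine learning separated cells into Hoechst high-intensity objects or normal cells, then normal cells into healthy, pyknosed or fragmented nuclei, then pyknosed cells into mitotic or apoptotic. Per cents of healthy-nucleus cells are reported for the tubulin, mitochondrial-mass and membrane-permeability phenotypes.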

[1] = 12 h, 1 µM, compound concentration 1 uM
[2] = 12 h, 10 µM, compound concentration 10 uM
[3] = 24 h, 1 µM, compound concentration 1 uM
[4] = 24 h, 10 µM, compound concentration 10 uM
[5] = 48 h, 1 µM, compound concentration 1 uM
[6] = 48 h, 10 µM, compound concentration 10 uM

O=C(Nc1ccnc(NC(=O)C2CC2)c1)c1c(Cl)cccc1Cl
Population Apoptotic (%) [1]: 33% and 84% | Population Hoechst High Intensity Objects (%) [1]: 0% | Population Membrane Permeable-Phenotype (%) [1]: 4% and 3% | Population Mitochondria Different-Phenotype (%) [1]: 0% and 4% | Population Normal (%) [1]: 100% | Population Tubulin-Different-Phenotype (%) [1]: 81% and 83% | Total Cell Count [1]: 114 and 143 | Population Apoptotic (%) [2]: 60% and 58% | Population Healthy Nuclei (%) [2]: 36% and 74% | Population Hoechst High Intensity Objects (%) [2]: 0% | Population Mitochondria Different-Phenotype (%) [2]: 14% and 0% | Population Mitotic Cells (%) [2]: 40% and 41% | Population Normal (%) [2]: 100% | Population Pyknosed Nuclei (%) [2]: 26% and 19% | Population Tubulin-Different-Phenotype (%) [2]: 71% and 58% | Population Apoptotic (%) [3]: 60% and 90% | Population Hoechst High Intensity Objects (%) [3]: 0% | Population Membrane Permeable-Phenotype (%) [3]: 4% and 3% | Population Mitochondria Different-Phenotype (%) [3]: 0% and 2% | Population Normal (%) [3]: 99% and 100% | Population Pyknosed Nuclei (%) [3]: 3% and 12% | Population Tubulin-Different-Phenotype (%) [3]: 76% and 90% | Total Cell Count [3]: 131 and 182 | Population Apoptotic (%) [4]: 66% and 87% | Population Healthy Nuclei (%) [4]: 32% and 62% | Population Hoechst High Intensity Objects (%) [4]: 0% | Population Mitochondria Different-Phenotype (%) [4]: 10% and 0% | Population Mitotic Cells (%) [4]: 33% and 12% | Population Normal (%) [4]: 100% | Population Pyknosed Nuclei (%) [4]: 19% and 29% | Population Tubulin-Different-Phenotype (%) [4]: 70% and 66% | Population Apoptotic (%) [5]: 75% and 76% | Population Healthy Nuclei (%) [5]: 32% and 82% | Population Hoechst High Intensity Objects (%) [5]: 0% | Population Membrane Permeable-Phenotype (%) [5]: 5% and 1% | Population Mitochondria Different-Phenotype (%) [5]: 2% and 1% | Population Mitotic Cells (%) [5]: 25% and 23% | Population Normal (%) [5]: 99% and 100% | Population Pyknosed Nuclei (%) [5]: 3% and 10% | Population Tubulin-Different-Phenotype (%) [5]: 89% and 92% | Population Apoptotic (%) [6]: 100% and 80% | Population Hoechst High Intensity Objects (%) [6]: 0% | Population Membrane Permeable-Phenotype (%) [6]: 16% and 14% | Population Mitochondria Different-Phenotype (%) [6]: 16% and 6% | Population Mitotic Cells (%) [6]: 0% and 20% | Population Normal (%) [6]: 100% and 99% | Population Pyknosed Nuclei (%) [6]: 23% and 35% | Population Tubulin-Different-Phenotype (%) [6]: 50% and 68%

C=CC(=O)Nc1cccc(C)c1Nc1ncc2cc(-c3c(Cl)c(OC)cc(OC)c3Cl)ccc2n1
Population Apoptotic (%) [1]: 81% and 76% | Population Fragmented Nuclei (%) [1]: 9% and 3% | Population Healthy Nuclei (%) [1]: 69% and 91% | Population Hoechst High Intensity Objects (%) [1]: 1% and 0% | Population Membrane Permeable-Phenotype (%) [1]: 5% and 0% | Population Mitochondria Different-Phenotype (%) [1]: 0% | Population Mitotic Cells (%) [1]: 18% and 23% | Population Normal (%) [1]: 98% and 100% | Population Tubulin-Different-Phenotype (%) [1]: 75% and 77% | Population Apoptotic (%) [2]: 54% and 69% | Population Healthy Nuclei (%) [2]: 45% and 68% | Population Hoechst High Intensity Objects (%) [2]: 0% | Population Membrane Permeable-Phenotype (%) [2]: 0% and 5% | Population Mitochondria Different-Phenotype (%) [2]: 0% and 9% | Population Mitotic Cells (%) [2]: 45% and 30% | Population Normal (%) [2]: 100% | Population Pyknosed Nuclei (%) [2]: 33% and 26% | Population Tubulin-Different-Phenotype (%) [2]: 80% and 56% | Population Apoptotic (%) [3]: 71% and 50% | Population Healthy Nuclei (%) [3]: 63% and 88% | Population Hoechst High Intensity Objects (%) [3]: 1% and 0% | Population Membrane Permeable-Phenotype (%) [3]: 0% and 1% | Population Mitochondria Different-Phenotype (%) [3]: 0% | Population Mitotic Cells (%) [3]: 28% and 50% | Population Normal (%) [3]: 98% and 100% | Population Pyknosed Nuclei (%) [3]: 18% and 8% | Population Tubulin-Different-Phenotype (%) [3]: 87% and 78% | Population Apoptotic (%) [4]: 86% and 90% | Population Fragmented Nuclei (%) [4]: 17% and 7% | Population Healthy Nuclei (%) [4]: 40% and 54% | Population Hoechst High Intensity Objects (%) [4]: 0% | Population Membrane Permeable-Phenotype (%) [4]: 0% and 1% | Population Mitochondria Different-Phenotype (%) [4]: 0% and 8% | Population Mitotic Cells (%) [4]: 13% and 9% | Population Normal (%) [4]: 100% | Population Pyknosed Nuclei (%) [4]: 42% and 38% | Population Tubulin-Different-Phenotype (%) [4]: 92% and 65% | Population Apoptotic (%) [5]: 70% and 59% | Population Fragmented Nuclei (%) [5]: 10% and 1% | Population Healthy Nuclei (%) [5]: 72% and 88% | Population Hoechst High Intensity Objects (%) [5]: 1% and 0% | Population Membrane Permeable-Phenotype (%) [5]: 4% and 1% | Population Mitochondria Different-Phenotype (%) [5]: 1% and 0% | Population Mitotic Cells (%) [5]: 29% and 40% | Population Normal (%) [5]: 98% and 99% | Population Pyknosed Nuclei (%) [5]: 17% and 9% | Population Tubulin-Different-Phenotype (%) [5]: 90% and 85% | Population Apoptotic (%) [6]: 77% and 93% | Population Fragmented Nuclei (%) [6]: 6% and 9% | Population Healthy Nuclei (%) [6]: 31% and 40% | Population Hoechst High Intensity Objects (%) [6]: 0% and 1% | Population Membrane Permeable-Phenotype (%) [6]: 11% and 10% | Population Mitochondria Different-Phenotype (%) [6]: 11% and 10% | Population Normal (%) [6]: 100% and 98% | Population Pyknosed Nuclei (%) [6]: 62% and 50% | Population Tubulin-Different-Phenotype (%) [6]: 100% and 91%
